Measured values taken from article PMC5386783 (Nature medicine, 2016).
Several values for one entry are separate records, joined by “and”; a condition that tells them apart may be missing. Equal entries are not always repeated.

Legend:
[1] = test system: ZIKV-induced caspase-3 activity; assay: Caspase-3/7 activity assay in ZIKV-infected SNB-19 cells; assay type: cell-based; settings: Homo sapiens, SNB-19, read-out: IC50, caspase activity
Summary of the method: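 SNB-19 cells (250/well, PDL-coated 1536-well) were grown 16 h at 37 °C/5% CO2, given pin-transferred test compound for 30 min, then ZIKV at 2 FFU/cell for 6 h. Caspase-Glo 3/7 reagent was added for 30 min at room temperature and luminescence read. Uninfected cells were 0% and infected cells 100%. Confirmation used 11-point 1:3 dilutions, n = 3, and IC50 came from curve fits.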

SNB-19 cells = assay: ATP content cell viability assay in ZIKV-infected SNB-19 cells; assay type: cell-based; settings: Homo sapiens, SNB-19, read-out: IC50, cell viability
forebrain-specific hNPCs = assay type: cell-based, human
Summary of the method: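 Forebrain hNPCs were derived from iPSCs via embryoid bodies, rosettes and neurospheres. Monolayers were exposed to ZIKV FSS-13025 (MOI 0.04–0.08) ± test compound and immunostained 72 h later for ZIKV envelope, cleaved caspase-3 and DAPI; %Cas3+/DAPI cells, mean ± s.e.m., n = 3 cultures, one-way ANOVA. C1–2 iPSC forebrain organoids: exposed on day 18 for 24 h, fresh medium 9 more days, then fixed and immunostained.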

[2] = oral delivery, BID, × 4 days; cited from earlier work
activated caspases = settings: cited from earlier work
[3] = cited from earlier work
ZIKV [4] = assay: ZIKV NS1 expression; assay type: cell-based, Zika virus; settings: SNB-19 cells; three strains; dose-dependent
Summary of the method: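 SNB-19 cells were treated with titrated test compound 1 h before FSS-13025, PRVABC59 or MR766 (MOI 1) and harvested at 24 h for NS1 western blot. NS1/GAPDH bands were normalised to DMSO. Secreted NS1 in the medium after 24 h was measured by NS1 ELISA kit. n = 3 cultures; one-way ANOVA versus DMSO or the 0 μM group.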

ZIKV [5] = assay: Intracellular ZIKV RNA levels; assay type: cell-based, Zika virus; settings: read-out: IC50, intracellular ZIKV RNA levels
Summary of the method: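 SNB-19 cells, astrocytes or hNPCs (~3×10^5/well, 12-well) were treated with test compound 1 h before ZIKV (MOI 0.5–1) and harvested 24–48 h post-infection. Total RNA (500–1000 ng) was reverse-transcribed with random hexamers. SYBR qPCR used ZIKV NS1 primers, with GAPDH as the endogenous control. Fold change was calculated by ΔΔCT, normalised to control cells.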

ZIKV [6] = assay: ZIKV production from SNB-19 cells, focus-forming unit assay on Vero cells; assay type: cell-based, Zika virus; settings: for concentrations suppressing production of infectious ZIKV particles: PRVABC59, MOI = 0.5, 24 hours post infection
ZIKV [7] = assay: Time-of-addition experiment in SNB-19 cells; assay type: cell-based, Zika virus; settings: PRVABC59, MOI = 1, 10 μg/ml anti-AXL antibody, 2 μM Niclosamide, 92 μM PHA-690509
Summary of the method: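 SNB-19 cells received test compound or 10 μg/ml anti-AXL antibody either 1 h before or 4 h after PRVABC59 infection (MOI 1). NS1 was detected by western blot, and NS1/GAPDH band intensities were normalised to DMSO. n = 3 cultures; one-way ANOVA versus DMSO.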

ZIKV [8] = assay: ZIKV production from iPSC-derived human astrocytes, FFU assay; assay type: cell-based, Zika virus; settings: read-out: IC50, ZIKV production upon infection of human astrocytes; PRVABC59
astrocytes = assay: Astrocyte viability, compound toxicity; assay type: cell-based; settings: at levels lower than 3 μM
Summary of the method: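 Cells were seeded in 96-well plates and, one day later, treated with test compound for 24–48 h without virus. Viability was then read with a CellTiter-Glo luminescent ATP substrate.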

hNPC [9] = assay: hNPC proliferation after ZIKV infection with compound treatment; assay type: cell-based, human; settings: ZIKV-infected hNPCs
ZIKV [10] = assay: ZIKV infection and production in hNPCs and astrocytes; assay type: cell-based, Zika virus; settings: PRVABC59
Summary of the method: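 Astrocytes were treated with test compound 1 h before PRVABC59 (MOI 0.5), fixed 24 h post-infection, and immunostained for ZIKV envelope protein with DAPI. Stained cells were counted. Virus released into culture supernatant was titrated as focus-forming units on Vero cells.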

[11] = ref WHO http://apps.who.int/medicinedocs/en/d/Jh2922e/3.1.3.html; cited from earlier work
hNPC [12] = assay: hNPC proliferation in brain organoids, compound alone without ZIKV; assay type: cell-based, human; settings: PHA-690509 1 μM, Seliciclib 5 μM

Which IC50 [1] does the source give for `C[C@H](NC(=O)C(=O)Nc1ccccc1C(C)(C)C)C(=O)N[C@@H](CC(=O)O)C(=O)COc1c(F)c(F)cc(F)c1F` [Emricasan] here?
Its IC50 is 130 to 900 nM.

And the IC50 (SNB-19 cells)?
Its IC50 is 130 to 900 nM.

What about the “suppression of ZIKV replication (ZIKV antigen)” value (forebrain-specific hNPCs; 2D and 3D cultures) of the same compound?
The value was “does not suppress ZIKV replication”.

And the “number of active (cleaved) caspase-3-expressing forebrain-specific hNPCs” value (forebrain-specific hNPCs; infected by FSS13025, monolayer and 3D organoid cultures)?
Its value is “reduced”.

And the “maximum concentration in human blood” value [2]?
The value was 2.36 μg/ml and 4.15 μM.

And the “overall concentration in human blood” value [2]?
The value was 1.90 μg/ml and 3.35 μM.

What about the “activity against activated caspases in vitro” value (activated caspases) of the same compound?
The value was “sub-to nano-molar activity”.

And the “tolerability in human trials” value [3]?
The value was “well tolerated in human trials without significant adverse events”.

Which “inhibition of ZIKV as measured by NS1 expression” value (ZIKV [4]) does the source give for `CC(=O)Nc1ccc([C@H](C)C(=O)Nc2ncc(C(C)C)s2)cc1` [PHA-690509] here?
Its value is “inhibited all three strains of ZIKV”.

And the IC50 (ZIKV [5])?
The IC50 was 1720 nM.

And the “concentrations suppressing production of infectious ZIKV particles” value (ZIKV [6])?
Its value is “sub-micromolar concentrations”.

And the “inhibition of ZIKV infection by time of addition” value (ZIKV [7])?
Its value is “effectively inhibited ZIKV infection when added either 1 hour before or 4 hours after virus inoculation”.

What about the IC50 (ZIKV [8]) of the same compound?
Its IC50 is ~200 nM.

And the “toxicity, astrocyte viability” value (astrocytes)?
Its value is “minimal toxicity”.

And the “rescue of ZIKV-induced reduction in hNPC proliferation” value (hNPC [9])?
The value was “partially rescued”.

And the “ZIKV infection and production in hNPCs and astrocytes” value (ZIKV [10])?
The value was “inhibited ZIKV infection and production”.

Which results are given for `O=C(Nc1ccc([N+](=O)[O-])cc1Cl)c1cc(Cl)ccc1O` [Niclosamide]?
inhibition of ZIKV as measured by NS1 expression (ZIKV [4]): inhibited all three strains of ZIKV; IC50 (ZIKV [5]; Zika virus): 370 nM; concentrations suppressing production of infectious ZIKV particles (ZIKV [6]): sub-micromolar concentrations; inhibition of ZIKV infection by time of addition (ZIKV [7]): effectively inhibited ZIKV infection when added either 1 hour before or 4 hours after virus inoculation; toxicity, astrocyte viability (astrocytes): minimal toxicity; ZIKV infection and production in hNPCs and astrocytes (ZIKV [10]): inhibited ZIKV infection and production; mutagenic, teratogenic or embryotoxic potential [11]: not been shown to be mutagenic, teratogenic or embryotoxic

For `CC(C)c1nn(-c2c(Cl)cccc2Cl)c2nc(Cc3ccc(OCCO)cc3)[nH]c(=O)c12` [RGB-286147], which IC50 (ZIKV [6]; read-out: IC50, ZIKV production) is on record?
The IC50 was 27 nM.

Which “rescue of ZIKV-induced reduction in hNPC proliferation” value (hNPC [9]) does the source give for `CC[C@H](CO)Nc1nc(NCc2ccccc2)c2ncn(C(C)C)c2n1` [Seliciclib] here?
Its value is “partially rescued”.

And the “effect of treatment alone on hNPC proliferation in brain organoids” value (hNPC [12])?
Its value is “minimal effect”.
